# Assay outcomes: PubChem, several laboratories
# Hits are enriched below; roughly 27% of the tested compounds scored in any of these assays.
# Rev-RRE block: inhibitors of HIV-1 Rev-RRE RNA interaction. Rev peptide-RRE RNA binding, FRET. inhibition, % at 8 µM. P05866. actives 0.79% (n = 97,000);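 active means inhibition above the screen-wide mean plus 3 SD, cut at about 35% in these data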;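 further: 0% = median DMSO wells and 100% = median Neomycin B control wells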
# Target sequence (P05866 whole entry, looked up): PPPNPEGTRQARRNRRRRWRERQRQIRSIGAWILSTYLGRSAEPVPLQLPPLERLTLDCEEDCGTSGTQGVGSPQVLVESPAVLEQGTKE
#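 System: Cy5-labelled duplex RRE RNA binding fluorescein-labelled HIV Rev peptide; Signal: fluorescein-to-Cy5 FRET, 480 nm excitation; Also added: labelled Rev peptide; Compound: one concentration, 8 µM nominal; Buffer or medium: HEPES pH 7.5 salt buffer with EDTA; Read-out: % inhibition of FRET ratio versus controls; Schedule: 5 min preincubation and 15 min binding, 25 °C.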
# Cav32 inh: human Cav3.2 channel inhibition, primary screen. actives 4% (n = 100,000). O95180. Cav3.2-expressing cells, Fluo-4 calcium fluorescence FDSS; active compounds read low. B-score at 10 µM;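 active means single-dose well whose peak fluorescence ratio is a statistical outlier from its plate by either plate-standardised score or position-corrected B-score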
# CYP2C19 inhib: blocks human cytochrome P450 2C19. actives 21% (n = 96,000). CYP2C19 Supersomes, luciferin-H EGE luminescence, 30 min. inhibition, % at 5 µM. P33261. AID 778;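 active means CYP2C19 inhibition above a set limit at 5 µM in the primary screen, cut at about 50% in these data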;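 further: plate controls were negative control wells for no effect and 2.5 mM tranylcypromine positive control for full effect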
# Target sequence (P33261 whole entry, looked up): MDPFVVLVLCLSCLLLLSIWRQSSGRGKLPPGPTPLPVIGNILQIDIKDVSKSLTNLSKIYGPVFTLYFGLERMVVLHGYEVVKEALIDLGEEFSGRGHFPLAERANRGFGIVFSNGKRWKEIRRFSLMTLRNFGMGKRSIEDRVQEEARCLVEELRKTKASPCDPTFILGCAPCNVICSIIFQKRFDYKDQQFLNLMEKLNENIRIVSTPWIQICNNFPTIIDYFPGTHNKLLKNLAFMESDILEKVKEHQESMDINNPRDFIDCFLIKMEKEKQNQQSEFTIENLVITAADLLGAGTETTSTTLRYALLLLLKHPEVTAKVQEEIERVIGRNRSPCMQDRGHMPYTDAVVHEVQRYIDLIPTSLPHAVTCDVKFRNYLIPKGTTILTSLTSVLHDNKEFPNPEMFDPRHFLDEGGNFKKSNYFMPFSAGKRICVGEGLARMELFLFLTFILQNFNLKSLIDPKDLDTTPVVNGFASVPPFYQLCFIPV
# CYP2C9 inhib: blocks human cytochrome P450 2C9 | actives 20% (n = 96,000) | inhibition, % at 5 µM | CYP2C9 Supersomes, luciferin-H conversion, luminescence | P11712 | AID 777;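 active means blocking of liver enzyme CYP2C9 beyond about 50% at 5 µM, limit read from the data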
# CYP2C19 activ: cytochrome P450 2C19 (human) activation; recombinant CYP2C19, luciferin-H EGE luminescence; active compounds read high; 0 = fully inhibited enzyme, 1 = untreated enzyme; activation factor at 5 µM; 96,000 tested, under 10 active; P33261;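 active means activation factor of at least 2 at 5 µM in the primary screen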;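 further: 0 = wells with 2.5 mM tranylcypromine and 1 = vehicle-only wells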
# CYP2C9 activ: activators of human CYP2C9. recombinant CYP2C9, luciferin-H conversion, luminescence; active compounds read high; factor 1 = untreated enzyme, 0 = blocked. activation factor at 5 µM. actives 1.4% (n = 96,000). AID 1024;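 active means activation factor of 2 or more for CYP2C9 at a 5 µM dose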;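 further: 0 = sulfaphenazole-blocked wells and 1 = vehicle-only wells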
# Numbers without * were called inactive; . = no result shown; [ ] = remark or other dose.
SMILES,Rev-RRE block,Cav32 inh,CYP2C19 inhib,CYP2C9 inhib,CYP2C19 activ,CYP2C9 activ
O=C(Cc1ccccc1)NCC1CCCO1 (stereo unspecified),4,0.91,11,6,0.9,0.9
CCN(CC)c1ccc2cc(-c3nc4ccccc4n3C)c(=O)oc2c1,132*[fluorescence artefact?],-1.4,3,-33,1,1.3
Cc1ccc(C(=O)c2ccc(C(F)(F)F)cc2)cc1,9,0.32,35,14,0.6,0.9
Brc1ccc2ncnc(Nc3cccc4ccccc34)c2c1,3,.,80*,59*,0.2,0.4
Cc1cccc(NC(=O)C2CC(=O)n3cnnc3S2)c1 (stereo unspecified),11,0.14,0,-23,1,1.2
O=c1cc(Cn2ccnc2)c2cc3c(cc2o1)CCC3,9,-0.48,100*,48,0,0.5
C[C@@H]1CCC[C@H](C)N1NC(=O)c1ccc(Cl)c(S(N)(=O)=O)c1,.,-3.7,.,.,.,.
COC(=O)CN(c1cccc(OC)c1)S(C)(=O)=O,14,0.46,22,11,0.8,0.9
OC(CN1CCN(c2cccc(C(F)(F)F)c2)CC1)c1c[nH]c2ccccc12 (stereo unspecified),6,-2.3,22,-54,0.8,1.5
CC(C)NC[C@H](O)COc1cccc2ccccc12,.,0.042,.,.,.,.
COc1cccc(OCCSc2nnc3sc4ccccc4n23)c1,-1,-1.1,50*,-85,0.5,1.9
COCCNC(=O)C(C)Oc1ccc(Cl)cc1Cl (stereo unspecified),-3,1.1,94*,46,0.1,0.5
CCO[C@@H]1OC(C(=O)NCc2ccccc2)=C[C@H](C(C)(C)C)[C@H]1CCCO,.,-0.7,.,.,.,.
COC(C[C@H](O)C[C@H](O)[C@H](C)OCc1ccccc1)OC,.,0.48,.,.,.,.
CCn1c(SCc2ccc(C(=O)OC)o2)nnc1-c1c[nH]c2ccccc12,-2,0.17,98*,83*,0,0.2
CCC(C)n1nccc1NC(=O)C(C)OC(=O)c1cc2ccccc2[nH]1 (stereo unspecified),2,-0.51,97*,30,0,0.7
O=C(N/N=C/c1ccco1)c1cc(-c2cccc3ccccc23)n[nH]1,-2,-6.2*,15,36,0.8,0.6
COc1ccc2[nH]c3ccccc3c2c1,3,.,55*,3,0.5,1
CC(C)[C@H](NC(=O)c1cccc(S(=O)(=O)N2CCCC2)c1)c1nc2ccccc2[nH]1,-1,-1.1,18,-3,0.8,1
O=C(Nc1ccc(N2CCN(C(=O)c3ccccc3)CC2)cc1)c1ccc(Br)o1,4,-0.6,10,30,0.9,0.7
COc1ccc(CCC(C(O)C(F)(F)F)S(=O)c2ccccc2)cc1 (stereo unspecified),2,-0.025,60*,50*,0.4,0.5
COc1cc(CNCc2cccs2)ccc1OCc1ccccc1,5,-0.44,67*,15,0.3,0.8
COc1cccc(-n2c(SCC(=O)O)nnc2-c2cccnc2)c1,8,0.08,3,7,1,0.9
CCN(CC)CC(C)CNC(=O)CC(C(=O)N1CCc2ccccc21)n1ccnc1 (stereo unspecified),8,1.2,.,.,.,.
CCCS(=O)(=O)NCCc1cc2ccc(C)cc2[nH]c1=O,2,0.078,.,.,.,.
SMILES,Rev-RRE block,Cav32 inh,CYP2C19 inhib,CYP2C9 inhib,CYP2C19 activ,CYP2C9 activ
CC12CN3CC(C)(CN(C1)C3c1ccc3c(c1)OCO3)C2=O (stereo unspecified),1,0.048,53*,-13,0.5,1.1
COc1ccc(-c2[nH]ncc2-c2cnc(C)s2)c(O)c1,0,-0.47,90*,50,0.1,0.5
O=C(NCc1nc(-c2ccccc2)no1)c1ccc(Br)o1,5,-0.64,72*,5,0.3,0.9
c1ccc(-c2nc(CSc3n[nH]c(-c4cccs4)n3)cs2)cc1,8,-5.1,60*,33,0.4,0.7
OCCN(CCO)CC(O)COCCC12CC3CC(CC(C3)C1)C2 (stereo unspecified),3,0.68,18,13,0.8,0.9
O=[N+]([O-])c1cccc(-c2nc(-c3cccs3)c(-c3cccs3)[nH]2)c1,6,0.054,12,58*,0.9,0.4
CCOC(=O)C1CCCN(C(=O)CCn2nc(-c3ccccc3)ccc2=O)C1 (stereo unspecified),-4,.,5,-4,1,1
O=C1c2ccccc2C(=O)N1CSc1nnc2c3ccccc3n(CCc3ccccc3)c2n1,8,0.011,31,40,0.7,0.6
O=C1CC(=O)N(CCc2ccc(F)cc2)C(=O)N1,7,-0.7,0,14,1,0.9
CCOC(=O)c1cccc(NC(=O)CSc2nnc(COc3ccccc3C)o2)c1,9,0.87,23,0,0.8,1
CCc1ccccc1NC(=O)c1cc(C2CC2)on1,.,0.0045,35,-141,0.7,2.4*
CC(=O)Nc1ccc(SCC(=O)N(CCC#N)c2cc(C)cc(C)c2)cc1,7,0.82,82*,70*,0.2,0.3
Cc1cccc(NC(=O)c2ccc(-n3ccnc3)nc2)c1,6,-0.49,100*,98*,0,0
C=CCS(=O)(=O)c1nc2ccccc2s1,5,1.4,-1,-29,1,1.3
O=C1CC(Nc2ccccc2)C(=O)N1Cc1ccccc1 (stereo unspecified),3,0.45,91*,24,0.1,0.8
Cc1ccc2nc(-c3ccc(NC(=O)C4CCCO4)cc3)[nH]c2c1 (stereo unspecified),3,0.27,62*,54*,0.4,0.5
Cc1ccsc1C(=O)OCC(=O)NCc1ccc2c(c1)OCO2,.,0.52,60*,72*,0.4,0.3
CCOc1cc(C2NC(=O)NC(C)=C2C(=O)NCc2ccccc2)c(Cl)cc1O (stereo unspecified),7,0.57,9,10,0.9,0.9
CCc1cc(=O)oc2cc(OS(C)(=O)=O)ccc12,0,1,.,.,.,.
O=C1/C(=C\c2ccccc2)CCc2c1[nH]c1ccccc21,4,0.18,91*,26,0.1,0.7
COCC(C)n1c(C)cc(C(=O)CN2C(=O)NC3(CCCCC3C)C2=O)c1C (stereo unspecified),-2,-0.7,-19,-69,1.2,1.7
Cc1cc(C(=O)OCC(=O)N2CCc3ccccc32)c(C)o1,.,0.29,-11,-14,1.1,1.1
Cn1c(SCC(=O)N2CCN(S(=O)(=O)c3ccc(Cl)cc3)CC2)nc2ccccc21,1,-0.71,58*,-103,0.4,2*
Cn1ccnc1SCC(=O)N(C1CCCCC1)C1CCCCC1,8,-0.73,20,16,0.8,0.8
OCCNc1nc(SCc2ccccc2)nc2sc3c(c12)CCC3,8,.,47,68*,0.5,0.3
